# What was measured:
# [1] = Metabolic stability in mouse liver microsomes assessed as compound remaining incubated for 10 mins; type: ADME, Microsome; settings: read-out: Stability
# In short: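 Mouse liver microsomal stability, reported as percent of parent remaining after a 10 min incubation. Values are means of at least three experiments unless otherwise noted.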
# [2] = Permeability coefficient, Kp across apical to basolateral side in human Caco2 cells; type: ADME, cell-based; settings: Caco-2, read-out: permeability
# In short: (§1)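 Caco-2 monolayer permeability measured in both directions, apical-to-basal and basal-to-apical, reported as Pc in nm/s. An efflux ratio was calculated from the two directions.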
# [3] = Metabolic stability in mouse liver microsomes assessed as half life; type: ADME, Microsome
# In short: (§2)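 Liver microsomes from human, rat, mouse, dog, cynomolgus monkey and rabbit were incubated with compound. Stability is reported as half-life (T1/2, min). Values are means of at least three separate experiments.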
# [4] = Metabolic stability in human liver microsomes assessed as half life; type: ADME, Microsome; in short: as §2
# [5] = Metabolic stability in rat liver microsomes assessed as half life; type: ADME, Microsome; in short: as §2
# [6] = Metabolic stability in dog liver microsomes assessed as half life; type: ADME, Canis lupus familiaris, Microsome; in short: as §2
# [7] = Metabolic stability in cynomolgus monkey liver microsomes assessed as half life; type: ADME, Macaca fascicularis, Microsome; in short: as §2
# [8] = Permeability coefficient, Kp across basolateral to apical side in human Caco2 cells; type: ADME, cell-based; settings: Caco-2, read-out: permeability; in short: as §1
# Cytochrome P450 2C9 = Cytochrome P450 2C9 (Homo sapiens, UniProt P11712); assay: Inhibition of CYP2C9 (unknown origin); type: ADME
# In short: (§3)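 Inhibition of CYP1A2, 2C9, 2C19, 2D6 and 3A4, read out as IC50. The highest concentration tested was 40 μM.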
# Cytochrome P450 2C19 = Cytochrome P450 2C19 (Homo sapiens, UniProt P33261); assay: Inhibition of CYP2C19 (unknown origin); type: ADME; in short: as §3
# Cytochrome P450 2D6 = Cytochrome P450 2D6 (Homo sapiens, UniProt P10635); assay: Inhibition of CYP2D6 (unknown origin); type: ADME; in short: as §3
# Cytochrome P450 3A4 [9] = target: T1, Cytochrome P450 3A4 (Homo sapiens, UniProt P08684); assay: Inhibition of CYP3A4 (unknown origin); type: ADME; in short: as §3
# Cytochrome P450 3A4 [10] = target: T1, Cytochrome P450 3A4; assay: Induction of CYP3A4 (unknown origin) by PXR-transactivation assay; type: ADME
# In short: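 CYP3A4 induction measured by PXR transactivation, read out as EC50. The highest concentration tested was 40 μM.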
# hERG (KCNH2) = hERG (KCNH2) (Homo sapiens, UniProt Q12809); assay: Inhibition of human ERG at 10 uM by patch-clamp assay relative to control
# In short: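 hERG potassium channel patch clamp assay, read as percent inhibition at 10 μM (n = 7).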
# [11] = Protein binding in cynomolgus monkey assessed as unbound fraction; type: ADME, Macaca fascicularis
# [12] = Protein binding in mouse assessed as unbound fraction; type: ADME
# [13] = Aqueous solubility of crystalline free base form of compound at pH 7.4; type: physicochemical; settings: aqueous medium
# In short: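 Aqueous solubility of the crystalline free base, measured at pH 7.4 and reported in μg/mL.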
# [14] = Clearance in C57BL/6 mouse at 1 mg/kg, iv; type: ADME, organism-based; settings: in vivo
# In short: (§4)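 Mouse iv PK: 1 mg/kg given in 80% PEG 400/20% water. Clearance (mL min⁻¹ kg⁻¹) and MRT (h) were derived.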
# [15] = Volume of distribution at steady state in C57BL/6 mouse at 1 mg/kg, iv; type: ADME, organism-based; settings: in vivo, read-out: Vdss
# In short: (§5)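 Single intravenous dose in 80% PEG 400/20% water. V_ss was taken from the iv plasma PK profile.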
# [16] = Half life in C57BL/6 mouse at 1 mg/kg, iv; type: ADME, organism-based; settings: in vivo
# In short: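 Mouse iv PK: 1 mg/kg in 80% PEG 400/20% water. Terminal half-life reported in hours.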
# [17] = MRT in C57BL/6 mouse at 1 mg/kg, iv; type: ADME, organism-based; settings: in vivo; in short: as §4
# [18] = AUC in C57BL/6 mouse at 10 mg/kg, po; type: ADME, organism-based; settings: in vivo
# In short: (§6)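 Oral PK: single dose of 10 mg/kg as a solution in ethanol/TPGS/PEG 300 (5:5:90) given to mouse, dog and monkey. Cmax (μM), AUC (μM × h) and bioavailability F (%) were derived, with F taken against the iv arm.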
# [19] = Oral bioavailability in C57BL/6 mouse at 10 mg/kg; type: ADME, organism-based; settings: in vivo; in short: as §6
# [20] = Clearance in dog at 2 mg/kg, iv; type: ADME, organism-based, Canis lupus familiaris; settings: in vivo
# In short: (§7)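 Dog and monkey iv PK: 2 mg/kg given by iv administration. Clearance (mL min⁻¹ kg⁻¹), Vss, T1/2 (h) and MRT (h) were derived.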
# [21] = Volume of distribution at steady state in dog at 2 mg/kg, iv; type: ADME, organism-based, Canis lupus familiaris; settings: in vivo, read-out: Vdss; in short: as §5
# [22] = Half life in dog at 2 mg/kg, iv; type: ADME, organism-based, Canis lupus familiaris; settings: in vivo; in short: as §7
# [23] = MRT in dog at 2 mg/kg, iv; type: ADME, organism-based, Canis lupus familiaris; settings: in vivo; in short: as §7
# [24] = AUC in dog at 10 mg/kg, po; type: ADME, organism-based, Canis lupus familiaris; settings: in vivo; in short: as §6
# [25] = Oral bioavailability in dog at 10 mg/kg; type: ADME, organism-based, Canis lupus familiaris; settings: in vivo; in short: as §6
# [26] = Clearance in cynomolgus monkey at 2 mg/kg, iv; type: ADME, organism-based, Macaca fascicularis; settings: in vivo; in short: as §7
# [27] = Volume of distribution at steady state in cynomolgus monkey at 2 mg/kg, iv; type: ADME, organism-based, Macaca fascicularis; settings: in vivo, read-out: Vdss; in short: as §5
# [28] = Half life in cynomolgus monkey at 2 mg/kg, iv; type: ADME, organism-based, Macaca fascicularis; settings: in vivo; in short: as §7
# [29] = MRT in cynomolgus monkey at 2 mg/kg, iv; type: ADME, organism-based, Macaca fascicularis; settings: in vivo; in short: as §7
# [30] = Cmax in cynomolgus monkey at 10 mg/kg, po; type: ADME, organism-based, Macaca fascicularis; parameters: dose 10 mg/kg, route oral; settings: in vivo; in short: as §6
# [31] = AUC in cynomolgus monkey at 10 mg/kg, po; type: ADME, organism-based, Macaca fascicularis; settings: in vivo; in short: as §6
# [32] = Oral bioavailability in cynomolgus monkey at 10 mg/kg; type: ADME, organism-based, Macaca fascicularis; settings: in vivo; in short: as §6
# [33] = Time during which drug concentration exceed invitro IC50 for TYK2 in mouse whole blood assessed as decrease in IFNalpha-induced STAT1 phosphorylation in C57BL/6 mouse at 7.5 mg/kg, po via gavage bid for 9 days with first dose given prior to first IL23 challenge and twice a day thereafter; type: ADME, organism-based; settings: in vivo, 216 h
# In short: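 Drug levels were measured in the animals of the IL-23 acanthosis study, dosed orally twice daily. The duration was the time, in hours, that levels stayed at or above the in vitro mouse whole blood IC50 for IFNα-induced pSTAT1.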
# Mus musculus [34] = assay: Antiinflammatory activity in CD40-induced colitis model of SCID mouse assessed as inhibition of IL-2 driven body weight loss at 50 mg/kg, po administered twice daily relative to control; type: functional; settings: in the assay text read “IL-12 driven” for “IL-2 driven”
# In short: (§8)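 Colitis induced by anti-CD40 in SCID mice. Compound was given orally at 50 mg/kg twice daily. Read-outs were peak weight loss (IL-12 driven) and histological scores.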
# Mus musculus [35] = assay: Antiinflammatory activity in CD40-induced colitis model of SCID mouse assessed as inhibition of histological scores in intestine at 50 mg/kg, po administered twice daily relative to control; type: functional; in short: as §8
# [36] = Drug metabolism in C57BL/6 mouse assessed as N-dealkylation of compound by measuring primary amide metabolite formation in mouse plasma by deuterium kinetic isotope effect; type: ADME
# In short: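 Circulating primary amide metabolite, formed by N-dealkylation of the deuteromethyl amide, was measured in the mouse, dog and monkey PK studies (10 mg/kg po; iv arms). The lower limit of detection was about 2 nM.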
# T1 sequence (P08684 whole entry): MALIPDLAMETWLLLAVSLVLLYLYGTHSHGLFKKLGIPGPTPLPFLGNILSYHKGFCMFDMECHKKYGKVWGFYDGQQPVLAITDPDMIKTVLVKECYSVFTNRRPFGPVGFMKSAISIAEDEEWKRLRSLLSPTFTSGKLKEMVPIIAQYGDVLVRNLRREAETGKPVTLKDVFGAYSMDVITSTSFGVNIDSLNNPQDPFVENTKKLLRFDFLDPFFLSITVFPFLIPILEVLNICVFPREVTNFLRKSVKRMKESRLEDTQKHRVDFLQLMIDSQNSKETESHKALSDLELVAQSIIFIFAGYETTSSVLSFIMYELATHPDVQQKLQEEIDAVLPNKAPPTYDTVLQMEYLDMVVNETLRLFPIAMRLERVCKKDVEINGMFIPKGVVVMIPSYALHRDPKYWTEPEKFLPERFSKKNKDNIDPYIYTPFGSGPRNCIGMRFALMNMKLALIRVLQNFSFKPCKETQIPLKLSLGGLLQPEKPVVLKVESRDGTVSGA
# Chain of Cytochrome P450 2C19 (P33261 whole entry): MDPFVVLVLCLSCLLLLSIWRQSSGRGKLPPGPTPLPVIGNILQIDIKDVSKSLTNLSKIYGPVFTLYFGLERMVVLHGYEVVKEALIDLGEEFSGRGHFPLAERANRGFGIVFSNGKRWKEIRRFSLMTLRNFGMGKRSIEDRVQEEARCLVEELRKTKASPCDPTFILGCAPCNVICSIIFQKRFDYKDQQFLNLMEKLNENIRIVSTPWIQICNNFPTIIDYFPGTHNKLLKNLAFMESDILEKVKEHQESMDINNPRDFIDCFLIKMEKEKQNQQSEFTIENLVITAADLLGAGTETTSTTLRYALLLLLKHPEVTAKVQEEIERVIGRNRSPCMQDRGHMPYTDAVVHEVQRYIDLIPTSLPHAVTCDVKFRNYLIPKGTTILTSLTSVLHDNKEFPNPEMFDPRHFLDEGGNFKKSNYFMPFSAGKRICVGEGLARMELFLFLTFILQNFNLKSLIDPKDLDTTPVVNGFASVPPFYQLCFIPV
# Chain of Cytochrome P450 2D6 (P10635 whole entry): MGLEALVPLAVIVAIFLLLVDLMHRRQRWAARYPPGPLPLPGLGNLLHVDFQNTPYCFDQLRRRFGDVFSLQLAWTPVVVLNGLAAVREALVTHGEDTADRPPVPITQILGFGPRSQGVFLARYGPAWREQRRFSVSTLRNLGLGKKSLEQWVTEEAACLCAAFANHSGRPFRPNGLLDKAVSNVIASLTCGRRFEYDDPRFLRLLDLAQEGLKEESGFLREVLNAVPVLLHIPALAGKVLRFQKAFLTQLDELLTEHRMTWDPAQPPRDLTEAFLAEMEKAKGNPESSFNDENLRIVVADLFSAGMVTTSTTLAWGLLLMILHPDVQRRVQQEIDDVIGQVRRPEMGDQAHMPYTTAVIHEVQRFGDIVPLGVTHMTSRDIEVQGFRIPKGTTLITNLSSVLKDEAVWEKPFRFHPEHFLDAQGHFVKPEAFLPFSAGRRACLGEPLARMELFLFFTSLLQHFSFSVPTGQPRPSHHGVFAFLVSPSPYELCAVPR
# Chain of hERG (KCNH2) (Q12809 whole entry): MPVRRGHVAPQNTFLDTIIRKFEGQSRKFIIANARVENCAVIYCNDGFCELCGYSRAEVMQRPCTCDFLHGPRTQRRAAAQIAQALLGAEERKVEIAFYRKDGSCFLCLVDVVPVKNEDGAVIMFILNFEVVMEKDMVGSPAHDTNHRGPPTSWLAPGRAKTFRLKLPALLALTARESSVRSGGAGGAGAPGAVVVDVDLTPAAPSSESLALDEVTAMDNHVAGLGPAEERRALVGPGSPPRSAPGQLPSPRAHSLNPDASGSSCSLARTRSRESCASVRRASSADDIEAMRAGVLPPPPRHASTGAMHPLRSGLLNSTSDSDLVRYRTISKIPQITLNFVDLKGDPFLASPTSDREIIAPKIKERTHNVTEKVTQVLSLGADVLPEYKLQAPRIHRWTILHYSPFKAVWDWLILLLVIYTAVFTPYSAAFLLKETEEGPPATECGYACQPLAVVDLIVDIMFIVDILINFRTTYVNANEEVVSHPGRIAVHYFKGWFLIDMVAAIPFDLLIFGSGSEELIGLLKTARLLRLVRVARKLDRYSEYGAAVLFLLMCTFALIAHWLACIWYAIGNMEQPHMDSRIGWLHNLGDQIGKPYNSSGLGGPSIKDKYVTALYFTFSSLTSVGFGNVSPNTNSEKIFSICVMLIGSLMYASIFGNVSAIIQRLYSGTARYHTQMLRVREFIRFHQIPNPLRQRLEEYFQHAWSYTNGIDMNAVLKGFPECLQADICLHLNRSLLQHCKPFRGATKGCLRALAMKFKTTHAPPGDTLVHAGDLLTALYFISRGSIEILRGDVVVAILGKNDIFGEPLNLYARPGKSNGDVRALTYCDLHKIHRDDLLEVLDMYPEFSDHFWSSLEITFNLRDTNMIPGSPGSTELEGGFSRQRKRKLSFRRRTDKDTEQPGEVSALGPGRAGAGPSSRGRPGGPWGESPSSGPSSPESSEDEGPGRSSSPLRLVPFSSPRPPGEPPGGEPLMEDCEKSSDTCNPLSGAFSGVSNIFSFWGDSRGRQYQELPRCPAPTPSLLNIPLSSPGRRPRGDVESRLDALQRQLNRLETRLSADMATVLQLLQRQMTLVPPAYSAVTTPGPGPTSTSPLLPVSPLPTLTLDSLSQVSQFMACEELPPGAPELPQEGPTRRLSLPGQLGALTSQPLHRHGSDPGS
# Chain of Cytochrome P450 2C9 (P11712 whole entry): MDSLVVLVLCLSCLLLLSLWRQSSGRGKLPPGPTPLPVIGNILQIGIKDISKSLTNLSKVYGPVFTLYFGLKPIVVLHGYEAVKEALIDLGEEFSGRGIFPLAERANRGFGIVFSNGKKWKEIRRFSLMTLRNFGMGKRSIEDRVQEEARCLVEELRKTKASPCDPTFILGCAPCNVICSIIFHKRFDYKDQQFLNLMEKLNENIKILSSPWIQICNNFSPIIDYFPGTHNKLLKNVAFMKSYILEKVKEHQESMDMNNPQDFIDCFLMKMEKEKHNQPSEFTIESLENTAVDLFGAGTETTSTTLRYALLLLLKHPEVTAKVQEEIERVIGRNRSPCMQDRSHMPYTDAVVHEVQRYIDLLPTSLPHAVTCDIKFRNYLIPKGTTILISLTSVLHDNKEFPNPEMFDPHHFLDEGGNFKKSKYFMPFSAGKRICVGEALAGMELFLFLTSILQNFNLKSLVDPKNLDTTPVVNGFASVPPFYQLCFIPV
structure (smiles),measurement,setting,value
[2H]C([2H])([2H])NC(=O)c1nnc(NC(=O)C2CC2)cc1Nc1cccc(-c2ncn(C)n2)c1OC [DEUCRAVACITINIB],remaining at 10 min,[1],89%
same,Papp A→B,[2],7 ×10⁻⁶ cm/s
same,half-life,[3],> 2 h
same,half-life,[4],> 2 h
same,half-life,[5],> 2 h
same,half-life,[6],> 2 h
same,half-life,[7],> 2 h
same,Papp B→A,[8],74 ×10⁻⁶ cm/s
same,IC50,Cytochrome P450 2C9,> 40 µM
same,IC50,Cytochrome P450 2C19,> 40 µM
same,IC50,Cytochrome P450 2D6,> 40 µM
same,IC50,Cytochrome P450 3A4 [9],> 40 µM
same,EC50,Cytochrome P450 3A4 [10],> 40 µM
same,inhibition at 10 µM,hERG (KCNH2),26%
same,fraction unbound,[11],0.12
same,fraction unbound,[12],0.15
same,solubility,[13],5.2 µg/mL
same,clearance,[14],13.2 mL/min/kg
same,Vd,[15],2.9 L/kg
same,half-life,[16],4.2 h
same,MRT,[17],3.6 h
same,AUC,[18],36.4 µM·h
same,bioavailability,[19],122%
same,clearance,[20],6.8 mL/min/kg
same,Vd,[21],2.3 L/kg
same,half-life,[22],4.6 h
same,MRT,[23],5.5 h
same,AUC,[24],73.6 µM·h
same,bioavailability,[25],128%
same,clearance,[26],4.8 mL/min/kg
same,Vd,[27],2 L/kg
same,half-life,[28],5.3 h
same,MRT,[29],7 h
same,Cmax,[30],5.9 µM
same,AUC,[31],75.7 µM·h
same,bioavailability,[32],87%
same,T>IC50,[33],19 h
same,inhibition in vivo at 50 mg/kg,Mus musculus [34],99%
same,inhibition in vivo at 50 mg/kg,Mus musculus [35],70%
same,Drug metabolism,[36],< 2 nM

# Reference: ChEMBL document CHEMBL4376812 (J Med Chem, 2019)
